Experimental findings from PubChem BioAssay are described below.

Calls of active or inactive are those of the source.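 How the source made its calls, unless noted: active means Her2 level under about 52% in both replicate screens, with viability over 70% of control (limit read from the data); inconclusive means Her2 under the limit in one screen only, or viability under 70%; inactive means Her2 level above the set limit.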

As a reminder, the viability is a read-out of living cells in per cent, often relative to untreated cells. A word on the inhibition: it is the drop in the measured response relative to a control, in per cent.

Test [1] can be described thus: Her2 expression decrease, cell viability multiplex – SKBR3 breast tumor cells, AlphaScreen, ATP viability, primary screen (AID 461).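 On Her2 level: lower value means less Her2 protein in the cells.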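 On viability: percent of carrier control wells set as 100% viability.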 The settings on record: SKBR3 Her2 protein level, 18-24 h, measured here: SKBR3 viability, ATP luminescence, at 10 µM. (In Alpha technology, singlet oxygen from a donor bead excites a nearby acceptor bead.)
The target of test [2] is Receptor tyrosine-protein kinase erbB-2 (Homo sapiens) (UniProt P04626). Described as above. The settings on record: 18-24 h, at 10 µM, stronger effect = lower value.
Test [3] is described as follows: reduced viability of SK-BR-3 breast cancer cells – cell-based, 24 h, human, pilot screen (AID 572;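 active means viability at or below 10% of carrier control in both of two separate runs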;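 further: compound exposure lasted between 18 and 24 h rather than exactly 24 h; 100% = carrier-treated control wells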). The settings on record: SK-BR-3 viability, CellTiter-Glo luminescence, at 10 µM, stronger effect = lower value.
Test [4] is described as follows: HUVEC growth inhibition – cell-based, human, primary screen (AID 575;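 active means viability at or below 30% in both replicate assays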;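 further: 100% = median of untreated cell wells with 0.1% DMSO on each plate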). The conditions noted are these: HUVEC proliferation, CellTiter-Glo luminescence, 72 h; at 10 µM; stronger effect = lower value. In short, it runs like this: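 Test system: primary human umbilical vein endothelial cells; medium: endothelial basal medium with 2% FBS plus growth supplements; dosing: 10 µM compound only; times: 72 h treatment at 37 °C; signal: CTG luminescence; read-out: % viability relative to median vehicle-well signal on each plate; control set: vehicle and MePR control wells; plate: 384-well, collagen-coated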
A general note: In ATP-based viability assays light output follows the ATP content of the culture.

The nature of test [5]: H69AR cell proliferation blockers – human, duplicate replicates, primary screen (AID 580;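 active means viability at or under a set limit in both replicates, limit being median viability minus 3 SD, cut at about 48% in these data, passing the limit was not always enough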;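 further: 100% = mean luminescence of untreated wells and 0% = no signal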). The settings on record: H69AR lung tumor cells viability, ATP luminescence, 72 h; at 10 µM; stronger effect = lower value.
Test [6] is described as follows: MRP1 drug-resistance reversers in H69AR cells – cell-based, doxorubicin co-treatment, pilot screen (AID 601;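 active means viability loss from added drug above about 55%, and viability with drug at most 40%, in both replicates, limit read from the data, passing the limit was not always enough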). The settings on record: CellTiter-Glo, 72 h, at 10 µM; for differential viability (reversal): stronger effect = higher value.
Test [7] is described as follows: yeast transport mutant growth inhibition pilot in 384-well plates, post-Golgi transport modulator project (AID 636; in the data active means inhibition above about 31%). The conditions noted are these: absorbance 615 nm, about 18 h, stronger effect = higher value.
Test [8] is described as follows: growth suppression of yeast trafficking mutant, preliminary HTS, modulators of trafficking downstream of Golgi apparatus project, 1536-format plate, OD 615 nm (AID 637; in the data active means inhibition above about 30%). The settings on record: yeast transport mutant growth, absorbance 615 nm, 18 h; stronger effect = higher value.
[9] abbreviates: H69AR cells + 2 uM doxorubicin, measured here: viability with 2 uM doxorubicin, stronger effect = lower value.
Setting [10] is: H69AR cells, compound alone cytotoxicity.

Receptor tyrosine-protein kinase erbB-2 (Homo sapiens), sequence (P04626 whole entry, looked up): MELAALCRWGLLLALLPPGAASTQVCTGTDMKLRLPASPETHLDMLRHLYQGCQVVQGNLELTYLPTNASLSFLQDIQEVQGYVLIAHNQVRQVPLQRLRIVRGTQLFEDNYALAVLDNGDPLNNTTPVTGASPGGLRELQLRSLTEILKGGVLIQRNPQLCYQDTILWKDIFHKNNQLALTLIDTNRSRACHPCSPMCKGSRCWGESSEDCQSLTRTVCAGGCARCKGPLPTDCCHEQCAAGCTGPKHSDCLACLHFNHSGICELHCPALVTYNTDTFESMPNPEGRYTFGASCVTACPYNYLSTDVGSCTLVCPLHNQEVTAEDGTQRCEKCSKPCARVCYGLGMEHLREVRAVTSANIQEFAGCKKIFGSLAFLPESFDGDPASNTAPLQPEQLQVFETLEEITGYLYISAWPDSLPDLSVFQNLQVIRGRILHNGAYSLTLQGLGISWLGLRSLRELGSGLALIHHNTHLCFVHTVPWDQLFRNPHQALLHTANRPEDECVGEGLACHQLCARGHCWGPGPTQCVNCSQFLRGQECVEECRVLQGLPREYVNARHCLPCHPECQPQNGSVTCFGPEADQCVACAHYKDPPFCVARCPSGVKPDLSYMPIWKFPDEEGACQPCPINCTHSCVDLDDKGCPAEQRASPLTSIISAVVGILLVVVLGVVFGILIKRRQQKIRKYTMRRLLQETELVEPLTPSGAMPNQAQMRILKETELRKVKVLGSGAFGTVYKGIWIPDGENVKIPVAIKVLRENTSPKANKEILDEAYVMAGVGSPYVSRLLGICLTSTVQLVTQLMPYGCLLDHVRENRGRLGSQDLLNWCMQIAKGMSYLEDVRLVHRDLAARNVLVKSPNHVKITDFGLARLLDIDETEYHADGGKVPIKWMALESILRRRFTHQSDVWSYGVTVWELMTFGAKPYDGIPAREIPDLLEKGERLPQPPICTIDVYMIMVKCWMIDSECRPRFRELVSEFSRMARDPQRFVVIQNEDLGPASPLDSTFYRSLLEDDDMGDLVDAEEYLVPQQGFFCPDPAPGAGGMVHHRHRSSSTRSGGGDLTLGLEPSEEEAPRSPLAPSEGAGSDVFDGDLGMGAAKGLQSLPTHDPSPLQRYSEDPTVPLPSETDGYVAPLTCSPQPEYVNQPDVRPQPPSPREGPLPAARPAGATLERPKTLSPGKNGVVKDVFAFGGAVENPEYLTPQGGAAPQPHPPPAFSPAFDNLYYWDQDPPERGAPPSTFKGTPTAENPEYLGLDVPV

For the molecule `Cc1cc(N2CCN(C)CC2)nc(N2CCOCC2)n1`, the viability in test [1] was 105%; in test [3], 105% (inactive); in test [4], 97.7% (inactive); in test [5], 92.2% (inactive); in test [6] (setting [9]), 87.4%; in test [6] (setting [10]) it was 92.2%. Also, the Her2 level in test [2] is 89.5% (inactive). In addition, in test [6] (H69AR cells + 2 uM doxorubicin), the differential viability (reversal) was 4.88% (inactive). The inhibition in test [7] is -3.82% (inactive); in test [8], -8.17% (inactive).

Take `CN(C)c1ccc(C(=O)OCC(=O)NC2CCCCC2)cc1`: the viability was 106% in test [1]; 106% (inactive) in test [3]; 98.1% (inactive) in test [4]; 91.5% (inactive) in test [5]; 82.9% in test [6] (setting [9]); 91.5% in test [6] (setting [10]). Besides, the Her2 level in test [2] was 97% (inactive). The differential viability (reversal) in test [6] (H69AR cells + 2 uM doxorubicin) was 8.63% (inactive). Further, the inhibition in test [7] was -5.6% (inactive); in test [8], 5.81% (inactive).

Regarding `O=C(COc1ccc2c(c1)OCO2)NC12CC3CC(CC(C3)C1)C2`, the viability is 89.5% in test [1]; 89.5% (inactive) in test [3]; 75.2% (inactive) in test [4]; 80.8% (inactive) in test [5]; 86% in test [6] (setting [9]); 80.8% in test [6] (setting [10]). The Her2 level in test [2] was 93% (inactive). The differential viability (reversal) in test [6] (H69AR cells + 2 uM doxorubicin) was -5.25% (inactive). Also, the inhibition in test [7] is -5.07% (inactive); in test [8] it was -6.07% (inactive).

For the molecule `Cc1c(NC(=O)c2ccc(COc3ccc4ccccc4c3)o2)c(=O)n(-c2ccccc2)n1C`, the viability was 88.5% in test [1]; 88.5% (inactive) in test [3]; 91.2% (inactive) in test [4]; 99% (inactive) in test [5]; 85.3% in test [6] (setting [9]); 99% in test [6] (setting [10]). Also, the Her2 level in test [2] is 91% (inactive). In addition, the differential viability (reversal) in test [6] (H69AR cells + 2 uM doxorubicin) is 13.7% (inactive). Moreover, the values for the inhibition in test [7] and in test [8] were -5.47% (inactive) and -5.9% (inactive), respectively.

With `COc1ccccc1C(=O)N1CCCC(c2nc(-c3cc(OC)c(OC)c(OC)c3)no2)C1` (stereo not given), the viability in test [1] was 120%; in test [3], 120% (inactive); in test [4] it was 99.4% (inactive); in test [5], 78.8% (inactive); in test [6] (setting [9]), 55.6%; in test [6] (setting [10]), 78.8%. For the same molecule, the Her2 level in test [2] is 90% (inactive). In addition, the differential viability (reversal) in test [6] (H69AR cells + 2 uM doxorubicin) was 23.2% (inactive). In addition, the inhibition in test [7] is -6.71% (inactive); in test [8], 7.3% (inactive).

Consider `CCn1cc(C(=O)N2CCN(C(=O)c3ccco3)CC2)c2cc(OC)c(OC)cc2c1=O`, for which the viability in test [1] is 95%; in test [3], 95% (inactive); in test [4] it was 91.3% (inactive); in test [5] it was 98.1% (inactive); in test [6] (setting [9]), 97.9%; in test [6] (setting [10]), 98.1%. Further, in test [2], the Her2 level is 84% (inactive). For the same molecule, the differential viability (reversal) in test [6] (H69AR cells + 2 uM doxorubicin) was 0.175% (inactive). The inhibition in test [7] is -4.61% (inactive); in test [8], -2.36% (inactive).

For the molecule `COC1CCCCC1NS(=O)(=O)c1ccccc1` (stereo not given), the viability was 106% in test [1]; 106% (inactive) in test [3]; 97.8% (inactive) in test [4]; 97.7% (inactive) in test [5]; 96.2% in test [6] (setting [9]); 97.7% in test [6] (setting [10]). In test [2], the Her2 level was 96.5% (inactive). In addition, the differential viability (reversal) in test [6] (H69AR cells + 2 uM doxorubicin) is 1.47% (inactive). Also, the inhibition in test [7] is -3.59% (inactive); in test [8], 3.17% (inactive).

With `O=C1c2ccccc2C(=O)N1CCCn1nnc(-c2ccc(N3CCOCC3)cc2)n1`, the viability is 110% in test [1]; 110% (inactive) in test [3]; 103% (inactive) in test [4]; 95.9% (inactive) in test [5]; 95.1% in test [6] (setting [9]); 95.9% in test [6] (setting [10]). In addition, in test [2], the Her2 level is 90.5% (inactive). Moreover, the differential viability (reversal) in test [6] (H69AR cells + 2 uM doxorubicin) was 0.795% (inactive). The inhibition in test [7] was -4.53% (inactive); in test [8] it was -4.43% (inactive).

With `COc1ccc(S(=O)(=O)N(CCN2CCOCC2)Cc2cc(OC)ccc2OC)cc1`, the viability is 91% in test [1]; 91% (inactive) in test [3]; 96.2% (inactive) in test [4]; 70% (inactive) in test [5]; 66.8% in test [6] (setting [9]); 70% in test [6] (setting [10]). For the same molecule, the Her2 level in test [2] is 88.5% (inactive). Further, in test [6] (H69AR cells + 2 uM doxorubicin), the differential viability (reversal) is 3.16% (inactive). Also, the inhibition is -3.25% (inactive) in test [7] and -5.08% (inactive) in test [8].

In the case of `CC1CCc2cc(F)cc3c(O)c(C(=O)Nc4cnccn4)c(=O)n1c23` (stereo not given), the viability in test [1] is 97.5%; in test [3], 97.5% (inactive); in test [4], 99.9% (inactive); in test [5], 92.8% (inactive); in test [6] (setting [9]), 94.2%; in test [6] (setting [10]), 92.8%. For the same molecule, in test [2], the Her2 level was 82.5% (inactive). Further, in test [6] (H69AR cells + 2 uM doxorubicin), the differential viability (reversal) was -1.42% (inactive). In addition, the inhibition is -0.92% (inactive) in test [7] and 4.52% (inactive) in test [8].

Regarding `O=C(Nc1ccc2c(c1)OCO2)c1ccc(Br)c(S(=O)(=O)N2CCCC2)c1`, the viability in test [1] was 98.5%; in test [3] it was 98.5% (inactive); in test [4] it was 58% (inactive); in test [5], 94% (inactive); in test [6] (setting [9]), 92.2%; in test [6] (setting [10]), 94%. Further, the Her2 level in test [2] was 80.5% (inactive). In test [6] (H69AR cells + 2 uM doxorubicin), the differential viability (reversal) was 1.82% (inactive). The inhibition in test [7] is -1.32% (inactive); in test [8] it was -0.16% (inactive).

Regarding `CC(C)Cc1n[nH]c(=O)[nH]1`, the viability in test [1] is 118%; in test [3], 118% (inactive); in test [4] it was 93.9% (inactive); in test [5], 98.4% (inactive); in test [6] (setting [9]), 88.7%; in test [6] (setting [10]), 98.4%. The Her2 level in test [2] is 115% (inactive). Further, the differential viability (reversal) in test [6] (H69AR cells + 2 uM doxorubicin) was 9.75% (inactive). In addition, the inhibition in test [7] was -6.93% (inactive); in test [8] it was -9.84% (inactive).

Regarding `COc1ccc(C(=O)CN2C(=O)NC3(CCCc4ccccc43)C2=O)cc1OC` (stereo not given), the viability was 98% in test [1]; 98% (inactive) in test [3]; 95.6% (inactive) in test [4]; 88.6% (inactive) in test [5]; 77.7% in test [6] (setting [9]); 88.6% in test [6] (setting [10]). Further, the Her2 level in test [2] was 84.5% (inactive). For the same molecule, the differential viability (reversal) in test [6] (H69AR cells + 2 uM doxorubicin) is 10.9% (inactive). For the same molecule, the inhibition is -1.87% (inactive) in test [7] and 2.42% (inactive) in test [8].

Consider `COc1cccc(-n2nnc3c(=O)n(Cc4cccc(F)c4)cnc32)c1`, for which the viability was 96.5% in test [1]; 96.5% (inactive) in test [3]; 91.7% (inactive) in test [4]; 99.9% (inactive) in test [5]; 94.6% in test [6] (setting [9]); 99.9% in test [6] (setting [10]). Moreover, the Her2 level in test [2] was 104% (inactive). In addition, the differential viability (reversal) in test [6] (H69AR cells + 2 uM doxorubicin) is 5.36% (inactive). Besides, the inhibition in test [7] was -2.7% (inactive); in test [8] it was 16.8% (inactive).
